Experimental data from ChEMBL document CHEMBL3580662, “(R)-2-Phenylpyrrolidine Substituted Imidazopyridazines: A New Class of Potent and Selective Pan-TRK Inhibitors” (ACS Med Chem Lett, 2015).

Key:
[1] = Cytotoxicity against wild type mouse BA/F3 cells assessed as inhibition of cell proliferation after 48 hrs by luciferase reporter gene assay in presence of recombinant mouse IL3; type: functional, cell-based; details: BaF3, 48 h
Procedure, shortened: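 Parental wild-type Ba/F3 cells grown with IL-3; proliferation assay, IC50 in μM.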

Rattus norvegicus [2] = experiment: Plasma clearance in Sprague-Dawley rat at 3 mg/kg, iv and 10 mg/kg, po relative to hepatic blood flow; type: ADME, organism-based; details: in vivo
[3] = molecular target: Tyrosine-protein kinase JAK2 (Homo sapiens, UniProt O60674); experiment: Inhibition of Tel-fused JAK2 (unknown origin) expressed in mouse BA/F3 cells after 48 hrs by luciferase reporter gene assay in absence of recombinant mouse IL3; type: cell-based; details: baf3
Tyrosine-protein kinase JAK2, sequence (O60674 whole entry, looked up, the tested form may be a part): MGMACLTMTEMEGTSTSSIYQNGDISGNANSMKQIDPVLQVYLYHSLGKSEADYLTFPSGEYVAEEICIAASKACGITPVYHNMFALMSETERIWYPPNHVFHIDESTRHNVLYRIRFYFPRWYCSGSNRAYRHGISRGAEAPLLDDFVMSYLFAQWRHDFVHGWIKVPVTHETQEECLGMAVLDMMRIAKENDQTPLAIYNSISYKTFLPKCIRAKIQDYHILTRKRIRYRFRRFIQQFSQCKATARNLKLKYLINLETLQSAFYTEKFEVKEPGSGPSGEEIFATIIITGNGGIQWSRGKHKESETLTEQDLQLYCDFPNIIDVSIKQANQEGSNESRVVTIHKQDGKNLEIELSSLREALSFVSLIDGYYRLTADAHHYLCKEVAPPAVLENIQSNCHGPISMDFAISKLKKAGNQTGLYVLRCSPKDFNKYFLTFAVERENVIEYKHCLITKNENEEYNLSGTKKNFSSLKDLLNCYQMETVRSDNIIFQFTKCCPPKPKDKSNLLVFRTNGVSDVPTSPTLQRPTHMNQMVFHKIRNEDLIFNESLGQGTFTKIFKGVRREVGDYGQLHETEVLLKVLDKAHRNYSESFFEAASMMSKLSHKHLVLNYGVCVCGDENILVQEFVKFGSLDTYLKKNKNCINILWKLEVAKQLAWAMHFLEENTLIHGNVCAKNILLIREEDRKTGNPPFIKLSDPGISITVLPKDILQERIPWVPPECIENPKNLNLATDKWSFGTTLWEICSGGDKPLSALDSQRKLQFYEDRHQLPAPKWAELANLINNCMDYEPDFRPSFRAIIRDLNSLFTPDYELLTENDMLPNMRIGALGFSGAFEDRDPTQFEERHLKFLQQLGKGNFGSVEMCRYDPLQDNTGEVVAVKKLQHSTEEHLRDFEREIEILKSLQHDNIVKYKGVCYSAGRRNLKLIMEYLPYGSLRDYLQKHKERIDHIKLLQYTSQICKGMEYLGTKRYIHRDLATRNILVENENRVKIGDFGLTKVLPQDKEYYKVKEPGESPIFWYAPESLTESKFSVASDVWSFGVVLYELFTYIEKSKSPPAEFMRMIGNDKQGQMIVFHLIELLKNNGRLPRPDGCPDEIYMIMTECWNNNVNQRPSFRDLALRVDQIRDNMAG

[4] = Cmax in Sprague-Dawley rat at 10 mg/kg, po; type: ADME, organism-based; parameters: dose 10 mg/kg, route oral; details: in vivo
Procedure, shortened: (§1)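 Male Sprague–Dawley rats dosed intravenously at 3 mg/kg and orally at 10 mg/kg, each as a solution in 75% PEG300/25% D5W. Plasma sampled for clearance, Vss, T1/2, oral AUC, Cmax and oral bioavailability F(%).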

[5] = Volume of distribution at steady state in Sprague-Dawley rat at 3 mg/kg, iv and 10 mg/kg, po; type: ADME, organism-based; details: in vivo, read-out: Vdss; procedure, shortened: as §1
[6] = Ratio of Cmax in brain to Cmax in plasma of Balb/C mouse at 20 mg/kg, po; type: ADME, organism-based; details: brain and plasma, read-out: BPR
[7] = Ratio of AUC in brain to AUC in plasma of Balb/C mouse at 20 mg/kg, po; type: ADME, organism-based; details: brain and plasma, read-out: Ratio AUC
[8] = Plasma clearance in Sprague-Dawley rat at 3 mg/kg, iv and 10 mg/kg, po; type: ADME, organism-based; procedure, shortened: as §1
[9] = AUC in Sprague-Dawley rat at 10 mg/kg, po; type: ADME, organism-based; details: in vivo; procedure, shortened: as §1
[10] = Oral bioavailability in Sprague-Dawley rat at 10 mg/kg; type: ADME, organism-based; details: in vivo; procedure, shortened: as §1
[11] = Half life in Sprague-Dawley rat at 3 mg/kg, iv and 10 mg/kg, po; type: ADME, organism-based; details: in vivo; procedure, shortened: as §1
KM12 [12] = experiment: Antitumor activity against human KM12 cells xenografted in po dosed CRL RNU nude rat assessed as tumor growth inhibition administered as bid for 14 days; type: functional, organism-based
Procedure, shortened: (§2)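 Female CRL RNU nude rats transplanted with KM12 tumor tissue; dosing started 10 days postimplant, twice daily for 14 days at 6.25, 12.5, 25 or 50 mg/kg alongside vehicle. Efficacy read as tumor volume.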

[13] = Plasma clearance in Wistar rat at 3 mg/kg, iv and 10 mg/kg, po; type: ADME, organism-based
Procedure, shortened: (§3)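 Male Wistar rats given 3 mg/kg IV and 10 mg/kg PO, formulated as a solution in 75% PEG300/25% D5W. Plasma PK parameters derived: CL, Vss, T1/2, AUC and Cmax after oral dosing, and F(%).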

[14] = Volume of distribution at steady state in Wistar rat at 3 mg/kg, iv and 10 mg/kg, po; type: ADME, organism-based; details: in vivo, read-out: Vdss; procedure, shortened: as §3
[15] = Half life in Wistar rat at 3 mg/kg, iv and 10 mg/kg, po; type: ADME, organism-based; details: in vivo; procedure, shortened: as §3
[16] = AUC in Wistar rat at 10 mg/kg, po; type: ADME, organism-based; details: in vivo; procedure, shortened: as §3
[17] = Oral bioavailability in Wistar rat at 10 mg/kg; type: ADME, organism-based; details: in vivo; procedure, shortened: as §3
KM12 [18] = experiment: Antitumor activity against human KM12 cells xenografted in CRL RNU nude rat assessed as induction of tumor regression at 50 mg/kg, po bid administered for 14 days relative to vehicle-treated control; type: functional; procedure, shortened: as §2
[19] = Cmax in Wistar rat at 10 mg/kg, po; type: ADME, organism-based; parameters: dose 10 mg/kg, route oral; details: in vivo; procedure, shortened: as §3
Rattus norvegicus [20] = experiment: Plasma clearance in Wistar rat at 3 mg/kg, iv and 10 mg/kg, po relative to hepatic blood flow; type: ADME, organism-based; details: in vivo
Rattus norvegicus [21] = experiment: Toxicity in CRL RNU nude rat xenografted with human KM12 cells assessed as increase in body weight at 25 to 50 mg/kg, po bid administered for 14 days measured on day 14 post last dose; type: organism-based; details: in vivo, 336 h
[22] = molecular target: BDNF/NT-3 growth factors receptor (Homo sapiens, UniProt Q16620); experiment: Inhibition of TRKB (unknown origin) by scintillation proximity assay
BDNF/NT-3 growth factors receptor, sequence (Q16620 whole entry): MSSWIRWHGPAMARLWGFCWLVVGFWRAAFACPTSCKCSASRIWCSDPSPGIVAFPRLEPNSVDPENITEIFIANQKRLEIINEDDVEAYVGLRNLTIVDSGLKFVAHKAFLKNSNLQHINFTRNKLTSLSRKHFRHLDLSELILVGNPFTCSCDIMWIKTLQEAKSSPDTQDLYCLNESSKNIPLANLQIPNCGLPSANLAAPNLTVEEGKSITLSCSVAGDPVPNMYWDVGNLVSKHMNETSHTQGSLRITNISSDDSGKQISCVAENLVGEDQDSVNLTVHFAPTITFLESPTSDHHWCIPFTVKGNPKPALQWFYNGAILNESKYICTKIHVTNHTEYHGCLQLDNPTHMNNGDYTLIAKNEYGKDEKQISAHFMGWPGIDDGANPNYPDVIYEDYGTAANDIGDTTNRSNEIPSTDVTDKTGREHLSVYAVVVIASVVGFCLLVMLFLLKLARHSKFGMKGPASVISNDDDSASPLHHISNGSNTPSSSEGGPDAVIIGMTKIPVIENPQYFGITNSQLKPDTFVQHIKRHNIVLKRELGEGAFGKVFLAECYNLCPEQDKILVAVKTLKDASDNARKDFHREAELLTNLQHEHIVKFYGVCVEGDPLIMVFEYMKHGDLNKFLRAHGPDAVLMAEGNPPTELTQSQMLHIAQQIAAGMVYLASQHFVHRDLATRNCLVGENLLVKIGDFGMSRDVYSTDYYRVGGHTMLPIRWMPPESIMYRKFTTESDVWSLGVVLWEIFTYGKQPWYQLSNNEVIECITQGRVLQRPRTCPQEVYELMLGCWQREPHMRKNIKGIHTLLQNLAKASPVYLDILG
Procedure, shortened: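 TRKB biochemical inhibition measured by scintillation proximity assay; IC50 reported.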

## CN(Cc1ccccc1)c1ccc2ncc(-c3ccc(C#N)cc3)n2n1
[1]
  IC50: 5.89 µM

## O=C(O)CN1CCN(c2cc(-c3cnc4ccc(N5CCC[C@@H]5c5cccc(F)c5)nn34)ccn2)CC1
Rattus norvegicus [2]
  CL: 82%
[3]
  IC50: 2.7 µM
[4]
  Cmax: 250 nM
[5]
  Vd: 2.4 L/kg
[6]
  Kp: 0.8
[7]
  Kp: 0.8
[8]
  clearance: 45.5 mL/min/kg
[1]
  IC50: 4.79 µM
[9]
  AUC: 1.9 µM·h
[10]
  bioavailability: 26%
[11]
  half-life: 54 min

## Fc1cccc([C@H]2CCCN2c2ccc3ncc(-c4ccccn4)n3n2)c1
[3]
  IC50: 6.7 µM
[1]
  IC50: > 10 µM

## NS(=O)(=O)c1ccc(-c2cnc3ccc(NCc4cccc(F)c4)nn23)cc1
[1]
  IC50: 2.53 µM

## OC1CCN(c2cccc(-c3cnc4ccc(N5CCC[C@@H]5c5cccc(F)c5)nn34)n2)CC1
Rattus norvegicus [2]
  CL: 100%
[4]
  Cmax: 110 nM
[5]
  Vd: 2.3 L/kg
[8]
  clearance: 56.9 mL/min/kg
[1]
  IC50: > 10 µM
[9]
  AUC: 0.659 µM·h
[10]
  bioavailability: 10%
[11]
  half-life: 49.8 min

## OC1CCN(c2cc(-c3cnc4ccc(N5CCC[C@@H]5c5cccc(F)c5)nn34)ccn2)CC1
KM12 [12]
  TGI: Dose-dependent effect
[13]
  clearance: 45.2 mL/min/kg
[3]
  IC50: 5.6 µM
[6]
  Kp: 0.2
[14]
  Vd: 4.9 L/kg
[15]
  half-life: 96 min
[16]
  AUC: 1.88 µM·h
[7]
  Kp: 0.2
[17]
  bioavailability: 27%
KM12 [18]
  Activity: 20%
[1]
  IC50: 5.91 µM
[19]
  Cmax: 215 nM
Rattus norvegicus [20]
  CL: 82%
Rattus norvegicus [21]
  Activity: Toxic

## OCc1ccc(-c2cnc3ccc(NCc4cccc(F)c4)nn23)cc1
[1]
  IC50: 1.92 µM

## N#Cc1cccc(-c2cnc3ccc(NCc4ccccc4)nn23)c1
[1]
  IC50: > 10 µM

## N#Cc1ccc(-c2cnc3ccc(N4CCCC4c4cccc(F)c4)nn23)cc1 (racemic)
[1]
  IC50: > 10 µM

## O=C(Nc1ccc(-c2cnc3ccc(NCc4cccc(F)c4)nn23)cc1)C1CCOCC1
[1]
  IC50: 3 µM

## N#Cc1ccc(-c2cnc3ccc(NCc4ccccc4)nn23)cc1
[22]
  IC50: 0.083 µM
[3]
  IC50: 4.7 µM
[1]
  IC50: 7.13 µM

## N#Cc1ccc(-c2cnc3ccc(N4CCOCC4c4cccc(F)c4)nn23)cc1 (racemic)
[1]
  IC50: > 10 µM

## N#Cc1ccc(-c2cnc3ccc(N4CCC[C@@H]4c4cccc(F)c4)nn23)cc1
[1]
  IC50: > 10 µM

## N#Cc1ccc(-c2cnc3ccc(N4CCC[C@H]4c4cccc(F)c4)nn23)cc1
[1]
  IC50: 9.23 µM

## N#Cc1ccc(-c2cnc3ccc(N4CCCCC4c4cccc(F)c4)nn23)cc1 (racemic)
[1]
  IC50: > 10 µM

## COc1ccccc1CNc1ccc2ncc(-c3ccc(C#N)cc3)n2n1
[1]
  IC50: 1.01 µM

## N#Cc1ccc(-c2cnc3ccc(NCc4cccc(F)c4)nn23)cc1
[1]
  IC50: 3.92 µM
